# High-throughput results: PubChem BioAssay, Johns Hopkins Ion Channel Center
# RGS4 act – potentiators or activators of RGS4; HEK293 M3R/inducible RGS4, carbachol calcium flux Fluo4; hits give low values; B-score at 10 µM; 0.92% of 310,000 active; AID 463111;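 active = B-score of the integrated calcium signal more than 4 SD below the library mean, with starting fluorescence not abnormally high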;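 also: negative B-score means reduced calcium response which marks RGS4 activation or potentiation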
#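 Material: Inducible-RGS4 HEK293 cells carrying M3 receptor; also added: carbachol at ECmax as muscarinic agonist stimulus; incubation: compound preincubation 20 min at room temperature before agonist; signal: Fluo4-AM (2 µM) calcium-flux fluorescence, kinetic read; measure: integrated calcium ratio converted to B score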
# MrgX1 agonist – agonists of human MrgX1 receptor; Q96LB2; MrgX1-HEK293 cells, Fluo-4 calcium fluorescence, agonist mode; hits give high values; B-score at 10 µM; 0.44% of 310,000 active;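 active = calcium response B-score plate-corrected fluorescence ratio at least 3 library SD, with starting fluorescence B-score inside 5 SD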
# Target sequence (Q96LB2 whole entry, looked up): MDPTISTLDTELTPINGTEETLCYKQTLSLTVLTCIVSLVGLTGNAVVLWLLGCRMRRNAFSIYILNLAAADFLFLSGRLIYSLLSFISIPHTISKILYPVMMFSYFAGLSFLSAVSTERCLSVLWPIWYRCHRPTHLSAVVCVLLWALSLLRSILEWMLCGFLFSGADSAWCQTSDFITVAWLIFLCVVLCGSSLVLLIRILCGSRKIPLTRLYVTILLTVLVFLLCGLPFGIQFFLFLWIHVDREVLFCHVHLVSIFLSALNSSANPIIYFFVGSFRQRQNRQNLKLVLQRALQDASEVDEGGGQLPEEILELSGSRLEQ
#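 System – MrgX1-expressing HEK293 cells · Incubation – cells plated overnight, dye loaded 0.5 h 37 °C, 0.5 h room temperature · Technique – kinetic Fluo-4 NW fluorescence of intracellular calcium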
# MrgX1 allo act – allosterically activates human MrgX1 receptor signaling; 0.63% of 310,000 active; MrgX1-HEK293, Fluo-4 calcium flux, FDSS; hits give high values; B-score at 10 µM; Q96LB2;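 active = plate-corrected calcium response at least 3 library SD above typical, normal starting fluorescence, not activating the receptor alone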;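 also: compound read alongside a low EC10 to EC30 dose of BAM8-22 agonist; peak minus trough fluorescence over baseline measured at the second addition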
# MrgX1 antagonist – antagonists of human MrgX1 receptor | Q96LB2 | MRGX1-HEK293 calcium flux, Fluo-4, BAM8-22 antagonism; hits give low values | B-score at 10 µM | 1.3% of 310,000 active | AID 588676;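 active = calcium-response B-score plate-corrected more than 3 library SD below zero, starting fluorescence within 5 deviations, no agonist response on first addition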;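 also: peak minus trough fluorescence over baseline after final BAM8-22 challenge near maximal dose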
# RGS4 inh – inhibitors of human RGS4; P49798; HEK293 M3R/RGS4 inducible, Fluo-4 calcium flux; hits give high values; triggered by carbachol at its EC20; B-score at 10 µM; 0.45% of 310,000 active;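 active = B-score, a plate-corrected calcium signal, over three deviations above library mean, with baseline fluorescence within five deviations of library mean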;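 also: RGS4 expression induced by doxycycline in cells with stable M3 receptor; B-score is computed from the integrated fluorescence ratio over baseline after carbachol; higher B-score means a larger calcium signal and so more RGS4 inhibition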
# Target sequence (P49798 whole entry, looked up): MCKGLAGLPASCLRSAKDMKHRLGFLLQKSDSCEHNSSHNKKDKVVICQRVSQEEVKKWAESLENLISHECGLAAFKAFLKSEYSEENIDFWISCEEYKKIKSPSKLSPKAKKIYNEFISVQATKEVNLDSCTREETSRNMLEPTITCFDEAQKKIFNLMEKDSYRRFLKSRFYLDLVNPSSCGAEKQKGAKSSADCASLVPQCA
# An asterisk follows results filed as active; i = inactive; x = not tested or not shown. Shown are actives, neighbours in structure and some others; about 3.5% of the full set was active somewhere.
SMILES,RGS4 act,MrgX1 agonist,MrgX1 allo act,MrgX1 antagonist,RGS4 inh
CC(=O)NCCC(=O)Nc1cc(S(=O)(=O)N2CCOCC2)ccc1Oc1ccccc1,i,i,i,i,i
CC1(C)CC(=O)C2=C(C1)OC(N)=C(C#N)C21C(=O)N(Cc2ccccc2Cl)c2ccccc21 (stereo not given),i,i,8.66*,i,i
Cc1ccc(C)c(NC(=S)N2CCCCCC2)c1,x,i,i,i,x
Cc1sc(NC(=O)c2oc3ccccc3c2C)c(C#N)c1C,i,i,i,i,i
COc1ccc(N=CC2=C(O)CC(C)(C)CC2=O)cc1,i,i,i,-6.54*,i
CCCCOc1ccccc1C(=O)NNC(=S)NC(=O)c1ccccc1[N+](=O)[O-],i,i,i,-5.77*,i
C=CCOC(=O)C1=C(C)NC(SCC(N)=O)=C(C#N)C1c1ccc(C)cc1 (stereo not given),i,i,i,i,i
O=C(CN1CCN(C(=O)c2ccco2)CC1)N1CCc2[nH]c3ccccc3c2C1,i,i,i,-5.94*,i
Cc1cc(NC(=S)Nc2ccccc2)ccc1Br,i,i,i,i,i
CN(CC1CCOCC1)C(=O)CC1C(=O)NCCN1Cc1cccc(C(F)(F)F)c1 (stereo not given),i,x,x,x,i
CC(NC(=O)c1sc2cc([N+](=O)[O-])ccc2c1Cl)C(C)(C)C (stereo not given),i,i,6.88*,i,i
COc1ccc(C(=O)CCN2CCN(c3ccc(OC)cc3)CC2)cc1,i,i,i,i,i
COc1ccc(S(=O)(=O)NCC(=O)N(CC(=O)NCc2ccco2)Cc2ccc(F)cc2)cc1,i,i,i,i,i
CCCC1=NN2C(=N)/C(=C\c3cc(C)n(-c4cc(C)cc(C)c4)c3C)C(=O)N=C2S1,-8.56*,i,i,i,i
Fc1ccc([C@@H]2CCNC[C@H]2COc2ccc3c(c2)OCO3)cc1,-7.09*,i,i,i,i
CC1(C)CC(=O)C(C2C3=C(CC(C)(C)CC3=O)Oc3ccc4ccccc4c32)C(=O)C1 (stereo not given),i,40*,i,i,i
CCOC(=O)N1CCN(CC(=O)N2c3ccccc3Sc3ccccc32)CC1,i,i,i,i,i
O=C(Nc1ccccc1C(=O)Nc1ccc(Cl)cc1)c1cccnc1,i,i,i,i,i
Cc1cc(C(=O)N/N=C/C=C/c2ccc(Br)cc2)n[nH]1,i,i,i,-5.6*,i
COCCNC(=O)C(=O)N/N=C(\C)CC(=O)Nc1ccc(Cl)cc1Cl,i,i,i,-6.41*,i
CC1CC(C)(C)NC(=S)N1CCCC(=O)N1CCN(c2ccc(F)cc2)CC1 (stereo not given),i,i,i,i,i
COc1ccccc1C(C)Nc1nc(-c2cccnc2)nc2ccccc12 (stereo not given),-7.12*,i,i,i,i
O=C(NCCc1ccccc1)c1nc(-c2cccs2)no1,i,i,i,i,i
CCOc1ccc2c(c1)/C(=C(\C(Cl)=C(Cl)Cl)[N+](=O)[O-])N2,i,i,i,i,i
CCOC(=O)c1ccc[n+](CC(=O)Nc2cc(C(F)(F)F)ccc2Cl)c1,i,i,i,i,i
SMILES,RGS4 act,MrgX1 agonist,MrgX1 allo act,MrgX1 antagonist,RGS4 inh
CC(=O)c1cccc(NC(=O)C(C)OC(=O)CCN=C2NS(=O)(=O)c3ccccc32)c1 (stereo not given),i,i,i,i,i
CCCCNc1c(-c2cccc(-c3ccc(OC)cc3)c2)nc2ccc(C)cn12,-7.8*,i,i,i,i
CCc1ccc(/C=C2\C(=N)N3N=C(CC(=O)N4CCCCC4)SC3=NC2=O)cc1,i,i,i,i,i
C1CCCN(CCCCN2CCCCCC2)CC1,i,i,i,i,i
CC(C)c1ccc(C(=O)N/N=C/c2cccc(Cl)c2Cl)cc1,i,i,6.49*,i,i
CCCOC(=O)CCCCC1SCC(NC(=O)OC)C1NC(=O)OC (stereo not given),i,i,i,-8.14*,i
O=C(/C=C/Nc1ccc(F)cc1)c1cccs1,i,i,i,-5.04*,i
COc1ccc(CCC(=O)N(C)CC(=O)Nc2ccc(N3CCOCC3)cc2)cc1,i,i,10.8*,i,i
O=C(CSc1nnc(C2COc3ccccc3O2)o1)N1CCOCC1 (stereo not given),i,i,i,i,i
Cc1ccc(OCC(=O)NNC(=S)NC(=O)c2ccc(Br)o2)c(C)c1,-10.7*,i,10.2*,i,i
COc1ccc(CNC(=O)CN(Cc2ccccc2)S(=O)(=O)c2ccc(Cl)cc2)cc1,i,i,i,-4.87*,i
Cc1ccc(C(=O)/C=C/N(C)C)o1,i,i,i,i,i
OCCOCCn1c(C(CO)Nc2nc(-c3ccccc3Br)cs2)nc2ccccc21 (stereo not given),i,i,i,i,i
CCC1CCc2c([nH]c3ccccc3c2=O)O1 (stereo not given),i,i,i,i,i
O=C(O)/C=C/c1cn(-c2ccccc2)nc1-c1ccc(-c2ccc([N+](=O)[O-])cc2)o1,i,i,i,-4.56*,i
CCOc1ccc(NC(=O)CSc2nnc(CCNC(=O)c3ccc(OC)cc3)n2C)cc1,i,i,i,-6.26*,i
COc1cc2[nH]c(=O)n(CCCCCC(=O)N3CC=C(c4ccccc4)CC3)c(=O)c2cc1OC,-8.8*,i,i,i,i
Cc1ccc2nc(-c3cccc(S(=O)(=O)N4CC(C)OC(C)C4)c3)cn2c1 (stereo not given),i,i,i,i,i
Oc1ccc2ccccc2c1CN1CCN(C/C=C/c2ccccc2)CC1,-7.82*,i,i,i,i
Cc1ccc(S(=O)(=O)Nc2ccccc2F)cc1C(=O)NCCCN1CCCC1=O,i,i,i,i,i
Cc1ccccc1CS(=O)(=O)c1nnc([C@H](CC(C)C)NC(=O)OC(C)(C)C)o1,i,33.2*,i,i,i
C#CCOCCOCCOCCNc1nc(N2CCN(C(=O)CCCCCCCCCCNC(=O)[C@H]([C@@H](C)CC)n3cc(CCCCN=C(N)N)nn3)CC2)nc(N2CCN(C(=O)CCCCCCCCCCNC(=O)[C@H](CCCN=C(N)N)n3cc(C[C@@H](C)CC)nn3)CC2)n1,x,32.8*,i,i,x
Cc1cc(OC(=O)c2ccccc2Cl)cc(=O)n1C,i,i,10*,i,i
